Data set [1] can be described thus: Agonist activity at human Vgamma9Vdelta2 receptor expressed in T cells assessed as stimulation of TNFalpha release by ELISA. It counts as functional, cell-based. The note with it: T-cell.
A short description of data set [2]: Chemical stability at 4 degC after 7 days. It counts as physicochemical. The note with it: 168 h. Put shortly: (§1)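 Pyrophosphate analogue tested as 0.3 mM solution and pyrophosphonate analogue as 0.5 mM solution under the stated temperature, 0.1 N HCl or H2O2 stress. Degradation was measured by ionic chromatography with conductometric detection and estimated as % of relative area.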

A short description of data set [3]: Chemical stability assessed as degradation in 3% H2O2 at 60 degC after 2 hrs. It counts as physicochemical. The note with it: read-out: Activity. Put shortly:
as §1

Data set [4] concerns T-cell. In words: Effect on proliferation of human T cell expressing Vgamma9Vdelta2 receptor in cynomolgus monkey co-treated with IL2 assessed as circulating T cells in blood at 10 mg/kg, iv. It counts as functional, organism-based. Also noted: dose 10 mg/kg. Put shortly:
(§2)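 Purpose-bred cynomolgus monkeys (7 male, 7 female, 1.8–3.5 kg) got an i.v. bolus in Ringer lactate, with IL-2 0.6 M IU s.c. daily for 5 days. Blood was taken predose and on days 4, 5, 7, 11 and 14. Whole-blood flow cytometry used anti-Vγ9, CD3 and CD69 staining, red-cell lysis and counting fluorospheres for absolute counts.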

Data set [5] concerns T-cell. Kind of data set: Effect on proliferation of human T cell expressing Vgamma9Vdelta2 receptor in cynomolgus monkey co-treated with IL2 assessed as circulating T cells in blood at 5 mg/kg, iv. The format is functional, organism-based. Also on record: dose 5 mg/kg. Put shortly:
as §2

The test system of the next data set is Rattus norvegicus. Kind of data set: Drug level in iv dosed rat assessed as recovered compound after 7 days. The format is ADME, organism-based. The note with it: in vivo, 168 h.
Data set [6] can be described thus: Chemical stability assessed as degradation at 60 degC after 24 hrs. It counts as physicochemical. Conditions: read-out: Activity. Put shortly: as §1
The nature of data set [7]: Drug level in iv dosed rat assessed as excreted compound in urine. It counts as ADME, organism-based. Conditions: read-out: Drug uptake.
A short description of data set [8]: Effect on proliferation of human T cell expressing Vgamma9Vdelta2 receptor in cynomolgus monkey co-treated with IL2 assessed as circulating T cells in blood at 2.5 mg/kg, iv. It counts as functional. Put shortly: (§3)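 Cynomolgus monkeys were dosed i.v. in Ringer lactate, either as a 30 min infusion (50 mL) or as a bolus depending on the series, with IL-2 0.6 M IU s.c. daily for 5 days. Blood was sampled predose and on days 4, 5, 7, 11 and 14. Circulating γδ-cells were counted by flow cytometry (Vγ9/CD3/CD69 staining, counting beads).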

Data set [9] has as its system T-cell. In words: Effect on proliferation of human T cell expressing Vgamma9Vdelta2 receptor in cynomolgus monkey co-treated with IL2 assessed as circulating T cells in blood at 0.02 mg/kg, iv. Also noted: dose 0.02 mg/kg. It counts as functional, organism-based. Put shortly: as §3
Data set [10] in a line: Chemical stability assessed as degradation at 25 degC after 7 days. The format is physicochemical. Conditions: 168 h. Put shortly:
as §1

Calls of active or inactive are those of the source. No cut-off for these calls is given here.

For the compound `CC(O)(CBr)CCOP(=O)(O)OP(=O)(O)O` (configuration not stated) [BROMOHYDRIN PYROPHOSPHATE], the EC50 – broadly, the concentration at which the effect is half-maximal – in data set [1] stood at 23.9 nM.
Regarding `C/C(=C/CO)CCP(=O)(O)OP(=O)(O)O`, the EC50 in data set [1] was more than 100000 nM.
As for `C/C(=C/CO)CCP(=O)(O)O`, the concentration giving a half-maximal response (EC50) in [1] was more than 100000 nM.
On the same count and under the same terms, the figure for `C/C(=C/COP(=O)(O)OP(=O)(O)O)CO` is 252 nM.
Still for that read-out and setting: in the case of `C/C(=C\CO)COP(=O)(O)OP(=O)(O)O` it was 93.5 nM.
`C/C(=C/CO)COP(=O)(O)OP(=O)(O)O`: the EC50 in data set [1] was more than 100000 nM.
Consider `C/C(=C\COP(=O)(O)OP(=O)(O)O)CO`, for which the Stability result in data set [2] was “Stable”. Moreover, in [3], the degraded at 2 h was 4%. Also, the result in the data set with T-cell [4], in the data set with T-cell [5] and in the data set with T-cell [9] was Active. In addition, the concentration for a half-maximal effect (EC50) in data set [1] was determined as 0.39 nM. Also, the Drug uptake with Rattus norvegicus is reported as 80%. In [6], the degraded at 24 h is 14%. For the same compound, the dose excreted in data set [7] worked out at 50%. Moreover, the Activity in [8] was found to be 40%. Moreover, the degradation in [10] stood at 5%.

The record behind these values is ChEMBL document CHEMBL1142304, “Synthesis and biological activity of phosphonate analogues and geometric isomers of the highly potent phosphoantigen (E)-1-hydroxy-2-methylbut-2-enyl 4-diphosphate” (J Med Chem, 2008).
